Test results from PMC11044719 (Journal of Enzyme Inhibition and Medicinal Chemistry, 2024).

How the values were obtained:
[1] = target: FGFR4 kinase (Homo sapiens, UniProt P22455); assay: biochemical; assay type: biochemical; conditions: for inhibition at 1 µM: read-out: % inhibition against FGFR4 kinase
[2] = Metabolic stability assay in mouse liver microsomes; assay type: in vitro ADME; conditions: pH 7
Outline: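 Human or mouse liver microsomes (0.5 mg/ml) were pre-incubated 5 min at 37 °C with 1 μM test compound in 0.1 M phosphate buffer, pH 7. NADPH regenerating system was added and the mix incubated 30 min at 37 °C. Acetonitrile with internal standard stopped the reaction. Parent compound was measured by LC-MS/MS, with % remaining at 30 min versus 0 min, in duplicate.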

[3] = Metabolic stability assay in human liver microsomes; assay type: in vitro ADME; conditions: pH 7
[4] = target: FGFR3 (Homo sapiens, UniProt P22607); assay: In vitro kinase assay; assay type: biochemical; conditions: read-out: % inhibition at 1 μM FGFR3
FGFR3, sequence (P22607 23-806): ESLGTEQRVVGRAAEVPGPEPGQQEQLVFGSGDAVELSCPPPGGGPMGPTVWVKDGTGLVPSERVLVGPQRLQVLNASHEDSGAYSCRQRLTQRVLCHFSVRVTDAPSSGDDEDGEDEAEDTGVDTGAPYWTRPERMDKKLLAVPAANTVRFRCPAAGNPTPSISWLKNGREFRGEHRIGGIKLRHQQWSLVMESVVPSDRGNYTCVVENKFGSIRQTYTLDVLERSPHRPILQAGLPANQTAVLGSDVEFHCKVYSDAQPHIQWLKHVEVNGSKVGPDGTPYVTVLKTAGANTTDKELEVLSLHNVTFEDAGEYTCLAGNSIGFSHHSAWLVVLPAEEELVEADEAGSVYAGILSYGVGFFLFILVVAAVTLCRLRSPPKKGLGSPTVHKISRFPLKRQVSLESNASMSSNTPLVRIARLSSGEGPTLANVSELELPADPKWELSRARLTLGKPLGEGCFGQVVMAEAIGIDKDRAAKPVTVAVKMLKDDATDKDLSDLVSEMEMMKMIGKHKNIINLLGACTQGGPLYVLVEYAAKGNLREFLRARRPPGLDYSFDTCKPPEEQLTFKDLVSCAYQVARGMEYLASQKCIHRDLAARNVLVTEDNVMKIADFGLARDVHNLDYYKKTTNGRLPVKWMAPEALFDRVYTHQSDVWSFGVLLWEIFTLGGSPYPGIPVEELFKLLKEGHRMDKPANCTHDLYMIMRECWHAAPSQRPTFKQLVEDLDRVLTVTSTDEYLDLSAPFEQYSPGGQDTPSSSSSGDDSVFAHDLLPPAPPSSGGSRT
Outline: (§1)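 Test compound at 0.1 and 1 μM against each FGFR isoform with ATP at its Km concentration; percent inhibition reported.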

[5] = target: FGFR2 (Homo sapiens, UniProt P21802); assay: In vitro kinase assay; assay type: biochemical; conditions: read-out: % inhibition at 1 μM FGFR2
FGFR2, sequence (P21802 22-821): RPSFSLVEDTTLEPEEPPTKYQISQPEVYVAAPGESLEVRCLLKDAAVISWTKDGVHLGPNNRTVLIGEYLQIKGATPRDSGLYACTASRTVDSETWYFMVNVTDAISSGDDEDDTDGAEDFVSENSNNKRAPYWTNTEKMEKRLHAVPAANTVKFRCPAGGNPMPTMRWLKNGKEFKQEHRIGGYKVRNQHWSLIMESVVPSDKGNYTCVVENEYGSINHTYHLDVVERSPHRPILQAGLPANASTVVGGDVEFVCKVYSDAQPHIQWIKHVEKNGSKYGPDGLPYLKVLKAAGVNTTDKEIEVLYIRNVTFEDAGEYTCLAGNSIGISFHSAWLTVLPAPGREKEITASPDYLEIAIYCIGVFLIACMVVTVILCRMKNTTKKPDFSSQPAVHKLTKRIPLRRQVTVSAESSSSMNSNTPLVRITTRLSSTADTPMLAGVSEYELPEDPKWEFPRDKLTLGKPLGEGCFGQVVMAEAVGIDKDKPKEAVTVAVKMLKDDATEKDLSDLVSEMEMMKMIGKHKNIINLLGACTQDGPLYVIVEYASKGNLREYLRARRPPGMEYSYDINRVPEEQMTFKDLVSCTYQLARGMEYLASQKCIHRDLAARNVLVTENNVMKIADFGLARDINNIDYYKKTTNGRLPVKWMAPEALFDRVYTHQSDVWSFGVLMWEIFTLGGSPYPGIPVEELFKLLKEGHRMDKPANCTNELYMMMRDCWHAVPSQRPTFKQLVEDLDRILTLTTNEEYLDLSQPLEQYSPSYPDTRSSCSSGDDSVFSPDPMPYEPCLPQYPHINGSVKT
Outline: as §1

[6] = target: FGFR1 (Homo sapiens, UniProt P11362); assay: In vitro kinase assay; assay type: biochemical; conditions: read-out: % inhibition at 1 μM FGFR1
FGFR1, sequence (P11362 22-822): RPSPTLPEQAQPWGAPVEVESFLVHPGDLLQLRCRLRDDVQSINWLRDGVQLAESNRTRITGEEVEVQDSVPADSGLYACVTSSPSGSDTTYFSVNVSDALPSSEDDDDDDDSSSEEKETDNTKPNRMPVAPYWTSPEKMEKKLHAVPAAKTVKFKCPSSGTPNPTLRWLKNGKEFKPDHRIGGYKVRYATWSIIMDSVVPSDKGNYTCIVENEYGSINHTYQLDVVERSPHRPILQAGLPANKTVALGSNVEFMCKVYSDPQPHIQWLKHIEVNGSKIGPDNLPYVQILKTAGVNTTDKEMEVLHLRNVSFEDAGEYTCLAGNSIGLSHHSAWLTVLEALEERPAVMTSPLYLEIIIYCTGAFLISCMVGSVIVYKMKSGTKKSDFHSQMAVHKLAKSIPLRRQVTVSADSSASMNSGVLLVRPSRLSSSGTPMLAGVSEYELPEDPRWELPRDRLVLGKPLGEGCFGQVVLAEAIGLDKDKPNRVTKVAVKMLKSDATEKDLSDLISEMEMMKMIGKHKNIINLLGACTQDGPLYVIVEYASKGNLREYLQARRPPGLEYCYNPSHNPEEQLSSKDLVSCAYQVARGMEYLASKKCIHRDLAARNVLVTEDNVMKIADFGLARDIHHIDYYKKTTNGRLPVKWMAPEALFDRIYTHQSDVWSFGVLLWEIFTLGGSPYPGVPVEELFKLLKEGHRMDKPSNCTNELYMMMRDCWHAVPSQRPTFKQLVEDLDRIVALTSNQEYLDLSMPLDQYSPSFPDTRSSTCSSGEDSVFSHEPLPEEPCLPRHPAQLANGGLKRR
Outline: as §1

FGFR4 kinase, sequence (P22455 22-802): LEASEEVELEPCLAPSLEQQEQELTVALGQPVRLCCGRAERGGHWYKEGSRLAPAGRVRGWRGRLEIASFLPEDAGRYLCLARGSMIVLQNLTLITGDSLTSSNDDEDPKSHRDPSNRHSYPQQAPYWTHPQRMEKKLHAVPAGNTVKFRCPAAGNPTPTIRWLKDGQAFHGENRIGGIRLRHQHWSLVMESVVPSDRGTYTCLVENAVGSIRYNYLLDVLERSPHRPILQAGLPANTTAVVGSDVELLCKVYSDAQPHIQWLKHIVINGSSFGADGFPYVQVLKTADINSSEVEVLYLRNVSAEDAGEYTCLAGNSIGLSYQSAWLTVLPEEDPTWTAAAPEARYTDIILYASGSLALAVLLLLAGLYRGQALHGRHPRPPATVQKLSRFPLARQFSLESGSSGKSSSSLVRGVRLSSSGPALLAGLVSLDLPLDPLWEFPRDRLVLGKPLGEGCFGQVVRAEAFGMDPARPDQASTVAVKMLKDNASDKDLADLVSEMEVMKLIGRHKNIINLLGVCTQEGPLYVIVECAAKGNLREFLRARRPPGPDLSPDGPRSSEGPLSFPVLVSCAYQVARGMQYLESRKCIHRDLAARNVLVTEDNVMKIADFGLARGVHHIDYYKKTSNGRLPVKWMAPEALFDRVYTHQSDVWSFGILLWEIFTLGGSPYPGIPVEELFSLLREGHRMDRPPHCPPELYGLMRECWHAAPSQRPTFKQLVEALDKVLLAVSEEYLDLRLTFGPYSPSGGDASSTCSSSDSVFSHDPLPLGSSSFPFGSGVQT

inhibition at 1 µM [1] | SMILES | also measured
21% | C=CC(=O)Nc1ccccc1C(=O)Nc1cccnn1 [2a, 2-Acrylamido-N-(pyridazin-3-yl)benzamide] | –
9% | C=CC(=O)Nc1ccccc1C(=O)Nc1ccccn1 [2b, 2-Acrylamido-N-(pyridin-2-yl)benzamide] | –
7% | C=CC(=O)Nc1ccccc1C(=O)Nc1cccnc1 [2c, 2-Acrylamido-N-(pyridin-3-yl)benzamide] | –
6% | C=CC(=O)Nc1ccccc1C(=O)Nc1ncccn1 [2d, 2-Acrylamido-N-(pyrimidin-2-yl)benzamide] | –
12% | C=CC(=O)Nc1ccccc1C(=O)Nc1ccncn1 [2e, 2-Acrylamido-N-(pyrimidin-4-yl)benzamide] | –
9% | C=CC(=O)Nc1ccccc1C(=O)Nc1cnccn1 [2f, 2-Acrylamido-N-(pyrazin-2-yl)benzamide] | –
30% | C=CC(=O)Nc1ccccc1C(=O)Nc1ccc(Cl)nn1 [2g, 2-Acrylamido-N-(6-chloropyridazin-3-yl)benzamide] | –
44% | C#Cc1ccc(NC(=O)c2ccccc2NC(=O)C=C)cn1 [2h, 2-Acrylamido-N-(6-ethynylpyridin-3-yl)benzamide] | –
49% | C#Cc1ccc(NC(=O)c2ccccc2NC(=O)C=C)nn1 [2i, 2-Acrylamido-N-(6-ethynylpyridazin-3-yl)benzamide] | –
5% | C=CC(=O)Nc1ccccc1C(=O)Nc1cc(C)on1 [2j, 2-Acrylamido-N-(5-methylisoxazol-3-yl)benzamide] | –
4% | C=CC(=O)Nc1ccccc1C(=O)Nc1n[nH]c2ccccc12 [2k, 2-Acrylamido-N-(1H-indazol-3-yl)benzamide] | –
0% | C=CC(=O)Nc1ccccc1C(=O)Nc1ncnc2ccccc12 [2l, 2-Acrylamido-N-(quinazolin-4-yl)benzamide] | –
10% | C=CC(=O)Nc1ccccc1C(=O)Nc1ccc(C#CCN(C)C)nn1 [4a, 2-Acrylamido-N-(6–(3-(dimethylamino)prop-1-yn-1-yl)pyridazin-3-yl)benzamide] | –
47% | C=CC(=O)Nc1ccccc1C(=O)Nc1ccc(C#CCOC)nn1 [4b, 2-Acrylamido-N-(6–(3-methoxyprop-1-yn-1-yl)pyridazin-3-yl)benzamide] | –
97% | C=CC(=O)Nc1ccccc1C(=O)Nc1ccc(C#Cc2ccc(OC)cc2)nn1 [4c, 2-Acrylamido-N-(6-((4-methoxyphenyl)ethynyl)pyridazin-3-yl)benzamide] | remaining at 0.5 h, 1 μM [2]: 25.2%; remaining at 0.5 h, 1 μM [3]: 7.5%; IC50 [1]: 33 nM; fold more potent than staurosporin (IC50) [1]: 5 fold; fold improvement of IC50 compared to that of other derivatives ([1]; FGFR4 IC50 compared with other derivatives of Table 3): ~10 fold; inhibition at 1 µM [4]: 0%
86% | C=CC(=O)Nc1ccccc1C(=O)Nc1ccc(C#Cc2cccc(OC)c2)nn1 [4d, 2-Acrylamido-N-(6-((3-methoxyphenyl)ethynyl)pyridazin-3-yl)benzamide] | IC50 [1]: 424 nM

inhibition at 1 µM [1] | SMILES | also measured
42% | C=CC(=O)Nc1ccccc1C(=O)Nc1ccc(C#Cc2ccccc2OC)nn1 [4e, 2-Acrylamido-N-(6-((2-methoxyphenyl)ethynyl)pyridazin-3-yl)benzamide] | –
80% | C=CC(=O)Nc1ccccc1C(=O)Nc1ccc(C#Cc2cc(OC)cc(OC)c2)nn1 [4f, 2-Acrylamido-N-(6-((3,5-dimethoxyphenyl)ethynyl)pyridazin-3-yl)benzamide] | –
59% | C=CC(=O)Nc1ccccc1C(=O)Nc1ccc(C#Cc2cccc(N(C)C)c2)nn1 [4g, 2-Acrylamido-N-(6-((3-(dimethylamino)phenyl)ethynyl)pyridazin-3-yl)benzamide] | –
92% | C=CC(=O)Nc1ccccc1C(=O)Nc1ccc(C#Cc2ccc(N(C)C)cc2)nn1 [4h, 2-Acrylamido-N-(6-((4-(dimethylamino)phenyl)ethynyl)pyridazin-3-yl)benzamide] | –
91% | C=CC(=O)Nc1ccccc1C(=O)Nc1ccc(C#Cc2ccccc2)nn1 [4i, 2-Acrylamido-N-(6-(phenylethynyl)pyridazin-3-yl)benzamide] | IC50 [1]: 235 nM
13% | C=CC(=O)Nc1ccccc1C(=O)Nc1ccc(C#Cc2cccnc2)nn1 [4j, 2-Acrylamido-N-(6-(pyridin-3-ylethynyl)pyridazin-3-yl)benzamide] | –
25% | C=CC(=O)Nc1ccccc1C(=O)Nc1ccc(C#CC2CCCCC2)nn1 [4k, 2-Acrylamido-N-(6-(cyclohexylethynyl)pyridazin-3-yl)benzamide] | –
17% | C=CC(=O)Nc1ccccc1C(=O)Nc1ccc(C#Cc2cccc3ccccc23)nn1 [4l, 2-Acrylamido-N-(6-(naphthalen-1-ylethynyl)pyridazin-3-yl)benzamide] | –
37% | C=CC(=O)Nc1ccccc1C(=O)Nc1ccc(C#CCOc2cccc(OC)c2)nn1 [4m, 2-Acrylamido-N-(6–(3-(3-methoxyphenoxy)prop-1-yn-1-yl)pyridazin-3-yl)benzamide] | –
7% | C=CC(=O)Nc1ccccc1C(=O)Nc1ccc(Oc2cccc(OC)c2)nn1 [4n, 2-Acrylamido-N-(6–(3-methoxyphenoxy)pyridazin-3-yl)benzamide] | –
39% | C=CC(=O)Nc1ccccc1C(=O)Nc1ccc(-c2cccc(OC)c2)nn1 [4o, 2-Acrylamido-N-(6–(3-methoxyphenyl)pyridazin-3-yl)benzamide] | –
26% | C=CC(=O)Nc1ccccc1C(=O)Nc1ccc(CCc2cccc(OC)c2)nn1 [4p, 2-Acrylamido-N-(6–(3-methoxyphenethyl)pyridazin-3-yl)benzamide] | –
13% | C=CC(=O)Nc1ccccc1C(=O)Nc1ccc(CCc2cccc(N(C)C)c2)nn1 [4q, 2-Acrylamido-N-(6–(3-(dimethylamino)phenethyl)pyridazin-3-yl)benzamide] | –
92% | C=CC(=O)Nc1ccccc1C(=O)Nc1ccc(C#Cc2ccc3c(c2)OCO3)nn1 [4s, 2-Acrylamido-N-(6–(2-(1,3-benzodioxol-5-yl)ethynyl)pyridazin-3-yl)benzamide] | remaining at 0.5 h, 1 μM [2]: 53.9%; remaining at 0.5 h, 1 μM [3]: 62.1%; IC50 [1]: 319 nM
0% | CCC(=O)Nc1ccccc1C(=O)Nc1ccc(C#Cc2ccc(OC)cc2)nn1 [4t, N-[6-[2–(4-methoxyphenyl)ethynyl]pyridazin-3-yl]-2-(propanoylamino)benzamide] | –
97% | C=CC(=O)N[C@H]1CCOC[C@H]1Nc1ncc2cc(-c3c(Cl)c(OC)cc(OC)c3Cl)ccc2n1 [BLU554, fisogatinib, reference compound] | inhibition at 1 µM [5]: 11%; inhibition at 1 µM [6]: 29%; inhibition at 1 µM [4]: 10%
